GI50 and Activity data for 1 compound are collected here from ChEMBL document CHEMBL1240422, “Design, synthesis and biological evaluation of 3,5-diaryl-isoxazoline/isoxazole-pyrrolobenzodiazepine conjugates as potential anticancer agents” (2010).

Activity calls are given as the source filed them. No cut-off for these calls is given here.

The test system of one test is ZR-75-1. In words: Anticancer activity against human ZR-75-1 cells after 48 hrs by SRB assay. The format is functional. Conditions: ZR-75-1, 48 h. In a few lines: (§1)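 Cells grown in RPMI 1640 with 10% FBS and 2 mM L-glutamine, plated at densities set by doubling time, and preincubated 24 h at 37 °C, 5% CO2. Compounds were tested at four concentrations (0.1, 1, 10, 100) in triplicate wells with 48 h continuous exposure. Cells were fixed with cold TCA (10% final, 60 min, 4 °C) and stained with 0.4% SRB in 1% acetic acid (20 min, RT). Dye was eluted with 10 mM Trizma base and read at 540 nm (690 nm reference). Percent growth is relative to control wells, plate by plate.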
(In general: In SRB staining, fixed cells bind dye roughly in proportion to their protein.)

Another test concerns A2780. As to the kind of experiment: Anticancer activity against human A2780 cells after 48 hrs by SRB assay. The format is functional. The settings on record: A2780, 48 h. Put shortly: (§2)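 Grown in RPMI 1640 with 10% FBS and 2 mM L-glutamine at 37 °C, 5% CO2. Seeded at densities set by doubling time, then preincubated 24 h. Continuous 48 h drug exposure at four concentrations (0.1, 1, 10, 100), triplicate wells. Fixed with cold TCA (final 10%) at 4 °C, 60 min. Stained with 0.4% SRB in 1% acetic acid, eluted with 10 mM Tris base, read at 540/690 nm. Percent growth versus control wells.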

In the next test the test system is KB. As to the kind of experiment: Anticancer activity against human KB cells after 48 hrs by SRB assay. The format is functional. Put shortly: as §2
The test system of the next test is SiHa. In words: Anticancer activity against human SiHa cells after 48 hrs by SRB assay. In kind it is functional. In a few lines:
as §1

In test [1] the test system is A-375. As to the kind of experiment: Cell cycle arrest in human A375 cells assessed as accumulation at G0/G1 phase at 4 uM after 24 hrs using propidium iodide staining by FACS. In kind it is functional. Put shortly: (§3)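 Treated A375 cells (24 h) were harvested with trypsin-EDTA and fixed in ice-cold 70% ethanol (4 °C, 30 min). After a PBS wash, they were incubated with 1 mg/mL RNase A (37 °C, 30 min) and stained with propidium iodide solution containing trisodium citrate and Triton X-100. DNA content was measured by flow cytometry on 20,000 events. Controls were DMSO-treated.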
(A flow cytometer gives signals particle by particle.)

Test [2] concerns A-375. In words: Cell cycle arrest in human A375 cells assessed as accumulation at S phase at 4 uM after 24 hrs using propidium iodide staining by FACS. In kind it is functional. In a few lines: as §3
Test [3] has as its system A-375. In words: Cell cycle arrest in human A375 cells assessed as accumulation at G2/M phase at 4 uM after 24 hrs using propidium iodide staining by FACS. In kind it is functional. In a few lines:
as §3

The test system of test [4] is A-375. As to the kind of experiment: Induction of apoptosis in human A375 cells assessed as increase in p53 protein level at 4 uM after 24 hrs by Western blotting. The format is functional, cell-based. In a few lines:
(§4)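 A375 cells treated 24 h, then lysed in ice-cold RIPA buffer (1% NP-40, 0.5% deoxycholate, 0.1% SDS, protease inhibitors). Protein was quantified by Bradford, and 30 µg per lane run on 12% SDS-PAGE and transferred to PVDF. Blots were blocked 2 h at RT in TBST with 5% blocking powder, probed with primary antibody overnight at 4 °C, then HRP secondary (1:2000, 1 h RT), and read by chemiluminescence against β-actin loading control.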
Background: A western blot detects proteins with antibodies after separation by electrophoresis.

Test [5] relates to A-375. As to the kind of experiment: Induction of apoptosis in human A375 cells assessed as increase in PPAR protein level at 4 uM after 24 hrs by Western blotting. In kind it is functional, cell-based. In a few lines: (§5)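 A375 cells were treated for 24 h and lysed in ice-cold RIPA buffer (1% NP-40, 0.5% deoxycholate, 0.1% SDS, protease inhibitors). Protein was quantified by Bradford assay, and 30 µg/lane was run on 12% SDS-PAGE and transferred to PVDF. Membranes were blocked 2 h at RT in TBST with 5% blocker, incubated with primary antibody overnight at 4 °C, then with HRP secondary (1:2000, 1 h, RT). Detection was by chemiluminescence, with β-actin as loading control.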

Test [6] has as its system A-375. As to the kind of experiment: Induction of apoptosis in human A375 cells assessed as increase in cytochromeC protein level at 4 uM after 24 hrs by Western blotting. In kind it is functional, cell-based. In a few lines: as §4
For test [7], the system named is A-375. In words: Induction of apoptosis in human A375 cells assessed as reduction in CDK2 protein level at 4 uM after 24 hrs by Western blotting. The format is functional, cell-based. In a few lines:
as §5

For test [8], the system named is A-375. As to the kind of experiment: Induction of apoptosis in human A375 cells assessed as caspase3 activation at 4 uM after 24 hrs by fluorimetry. In kind it is functional, cell-based. In a few lines:
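Caspase-3 activity was measured by a fluorometric assay on lysates of treated and untreated A375 cells.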

What is called GI50 is the concentration giving 50% growth inhibition. Take `COc1cc(C2=NOC(c3cc(OC)c(OC)c(OC)c3)C2)ccc1OCCCOc1cc2c(cc1OC)C(=O)N1CCC[C@H]1C=N2` (some centres not stated): the GI50 with ZR-75-1, in the test on A2780, in the test on KB and in the test on SiHa was under 100 nM throughout. The results for the Activity in the test with A-375 [1], in the test with A-375 [2] and in the test with A-375 [3] were 98.5%, 1.1% and 0.4%, respectively. For the same compound, the outcome in the test with A-375 [4], with A-375 [5], in the test with A-375 [6], with A-375 [7] and with A-375 [8] was Active.
